Results taken from ChEMBL document CHEMBL1134485, “Diguanidino and "reversed" diamidino 2,5-diarylfurans as antimicrobial agents” (2001).
≈ marks a conversion by molar mass, not a printed value.

How the values were obtained:
Nucleic Acid [1] = system: Nucleic Acid
Nucleic Acid [2] = system: Nucleic Acid; remark: listed apart in the source
[3] = system: Mycobacterium tuberculosis; assay: In vitro minimum inhibitory concentration required to inhibit Mycobacterium tuberculosis; type: functional
Summary of the method: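 M. tuberculosis H37Rv grown in BACTEC 12B medium; fluorometric broth microdilution (Microplate Alamar Blue Assay). […] MIC = lowest concentration reducing relative fluorescence units by ≥90% relative to control culture. Testing done by TAACF.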

Candida albicans [4] = assay: In vitro minimum inhibitory concentration against Candida albicans.; type: functional
Aspergillus fumigatus [5] = assay: In vitro minimum fungicidal concentration required to inhibit Aspergillus fumigatus(MFC); type: functional
Summary of the method: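 Mould MFC: 100 µL aliquots from macrodilution tubes (RPMI 1640/MOPS pH 7.0, 0.5 × 10³ to 2.5 × 10³ CFU/mL conidial inoculum, 30 °C, 48-72 h, drug 100 to 0.09 µg/mL) showing complete growth inhibition plated on Sabouraud agar; MFC taken as lowest drug concentration giving three or fewer colonies.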

Aspergillus fumigatus [6] = assay: In vitro antimicrobial activity against Aspergillus fumigatus (MIC); type: functional
Candida albicans [7] = assay: In vitro minimum fungicidal concentration against Candida albicans.; type: functional
Summary of the method: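 Yeast MFC: after broth macrodilution (RPMI 1640/MOPS pH 7.0, 0.5 × 10³ to 2.5 × 10³ CFU/mL, 35 °C, 48 h or 72 h for C. neoformans, drug 100 to 0.09 µg/mL), 100 µL from tubes with complete inhibition plated on Sabouraud agar; lowest concentration yielding three or fewer colonies recorded.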

Aspergillus fumigatus [8] = assay: Antimicrobial activity against Aspergillus fumigatus (MIC); type: functional

Compound	ΔTm (Nucleic Acid [1])	ΔTm (Nucleic Acid [2])	MIC [3] [µg/mL]	MIC (Candida albicans [4]) [µg/mL]	MFC (Aspergillus fumigatus [5]) [µg/mL]	MIC (Aspergillus fumigatus [6]) [µg/mL]	MFC (Candida albicans [7]) [µg/mL]	MIC (Aspergillus fumigatus [8]) [µg/mL]
Cc1cc(NC(=N)N)cc(C)c1-c1ccc(-c2c(C)cc(NC(=N)N)cc2C)o1	2.7	1.4	–	–	–	–	–	–
Cl.Cl.N=C(N)Nc1ccc(-c2ccc(-c3ccc(NC(=N)N)cc3)o2)cc1	21.6	10.8	3.13	12.5	> 100	100	25	–
Cc1cc(NC(=N)c2ccccn2)ccc1-c1ccc(-c2ccc(NC(=N)c3ccccn3)cc2C)o1	22.6	8.9	≤ 1	10 (≈ 20.6 µM)	100 (≈ 206 µM)	–	10 (≈ 20.6 µM)	10 (≈ 20.6 µM)
Cc1cc(NC(=N)N)ccc1-c1ccc(-c2ccc(NC(=N)N)cc2C)o1.Cl.Cl	17.8	6.9	≤ 1	1.04	33.4	–	2.08	33.4
Cl.Cl.N=C(N)Nc1ccc(-c2ccc(-c3ccc(NC(=N)N)cc3C(F)(F)F)o2)c(C(F)(F)F)c1	5.9	0	8	10	100	–	10	100
